By Ki is commonly meant a measure of affinity in units of concentration, obtained from inhibition or displacement. Low values mean higher affinity, high ones lower affinity.

For test [1], the target named is Cannabinoid receptor 1 (Homo sapiens, UniProt P21554). The test can be described thus: Displacement of [3H]CP-55940 from human CB1 receptor.
Test [2] has as its target Cannabinoid receptor 2 (Homo sapiens, UniProt P34972). In words: Displacement of [3H]CP-55940 from human CB2 receptor. In a few lines: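 HEK cells transfected with human recombinant CB2 used for competition binding against [3H]CP-55,940 (Kd 0.31 nM) at 0.084 nM with increasing test compound concentrations; Ki derived from IC50 via Cheng-Prusoff equation; means of at least three separate experiments run in duplicate.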

Sequence of Cannabinoid receptor 1 (P21554 whole entry): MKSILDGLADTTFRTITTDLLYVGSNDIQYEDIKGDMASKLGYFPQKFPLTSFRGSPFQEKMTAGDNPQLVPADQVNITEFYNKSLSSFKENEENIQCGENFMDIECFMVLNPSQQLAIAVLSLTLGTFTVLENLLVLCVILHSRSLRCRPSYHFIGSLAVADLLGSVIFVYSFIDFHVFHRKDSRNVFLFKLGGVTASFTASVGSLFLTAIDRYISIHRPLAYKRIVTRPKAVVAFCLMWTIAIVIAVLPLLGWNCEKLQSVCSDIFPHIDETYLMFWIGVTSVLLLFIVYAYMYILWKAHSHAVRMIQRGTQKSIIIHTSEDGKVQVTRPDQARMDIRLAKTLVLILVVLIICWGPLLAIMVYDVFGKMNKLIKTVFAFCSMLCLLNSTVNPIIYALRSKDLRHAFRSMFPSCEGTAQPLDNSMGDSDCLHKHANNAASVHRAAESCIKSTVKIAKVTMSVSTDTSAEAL
Sequence of Cannabinoid receptor 2 (P34972 whole entry): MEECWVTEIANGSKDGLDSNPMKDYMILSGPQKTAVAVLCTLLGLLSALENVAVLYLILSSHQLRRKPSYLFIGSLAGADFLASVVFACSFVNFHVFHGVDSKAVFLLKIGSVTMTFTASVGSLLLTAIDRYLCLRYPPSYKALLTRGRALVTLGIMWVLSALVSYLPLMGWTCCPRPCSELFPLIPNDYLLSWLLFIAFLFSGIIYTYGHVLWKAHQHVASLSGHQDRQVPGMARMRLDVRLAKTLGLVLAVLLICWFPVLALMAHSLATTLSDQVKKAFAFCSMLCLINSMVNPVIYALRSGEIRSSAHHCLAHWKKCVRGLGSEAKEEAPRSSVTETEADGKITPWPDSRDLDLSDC

In the case of `CCCCCOC(=O)c1cc(O)c(-c2ccccc2)c(O)c1`, the Ki in test [1] is > 10 µM; in test [2] it was > 4 µM.
The like results for `COc1cc(C(=O)O)cc(O)c1-c1cc(C)cc(C)c1` were, in that order, > 10 µM and > 10 µM.
As to `CCCCCOC(=O)c1cc(O)c(-c2cc(C)cc(C)c2)c(OC)c1`, the Ki in test [1] was 1.4 µM; in test [2], 0.27 µM.
On the same counts, the results for `COc1cc(C(=O)O)cc(OC)c1-c1cc(C)cc(C)c1` are > 10 µM and > 10 µM.
On to `CCCCCOC(=O)c1cc(O)c(-c2cc(C)cc(C)c2)c(O)c1`, for which the Ki in test [1] is 2 µM; in test [2], > 1.1 µM.
With `COC(=O)c1cc(O)c(-c2cc(C)cc(C)c2)c(O)c1`, the Ki in test [1] was > 10 µM; in test [2], > 4.5 µM.
On the same counts, the results for `CCCCCOC(=O)c1cc(OC)c(-c2cc(C)cc(C)c2)c(OC)c1` are > 10 µM and > 10 µM.
As for `Cc1cc(C)cc(-c2c(O)cc(C(=O)O)cc2O)c1`, the Ki in test [1] and in test [2] was > 10 µM each time.
For the molecule `CCCCOC(=O)c1cc(O)c(-c2cc(C)cc(C)c2)c(O)c1`, the Ki was 2.6 µM in test [1] and > 3.2 µM in test [2].
As for `COC(=O)c1cc(O)c(-c2cc(C)cc(C)c2)c(OC)c1`, the Ki in test [1] is > 10 µM; in test [2] it was > 6.4 µM.

These data come from ChEMBL document CHEMBL1146227, “Metabolically labile cannabinoid esters: a 'soft drug' approach for the development of cannabinoid-based therapeutic drugs” (Bioorg Med Chem Lett, 2007).
